# Assay outcomes: PubChem BioAssay, The Scripps Research Institute Molecular Screening Center
# Only some compounds are listed: those with a hit (about 4.6% of all), similar ones and a draw of the others.
# GPR7 antag: blocks human GPR7 receptor signaling | 290,000 compounds, 1.1% hits | P48145 | inhibition, % at 4.4 µM | GPR7-expressing cells, fluorescence antagonist assay; in the data active = inhibition above about 16%, passing the limit was not always enough;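 note: cells stimulated with the agonist NPW; 0% = agonist with vehicle and 100% = vehicle without agonist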
# OX1R antag-1: antagonists of human orexin 1 receptor; 330,000 compounds, 0.43% hits; inhibition, % at 5 µM; O43613; CHO/OX1R cells, Fluo-8 calcium fluorescence, orexin A; AID 434989;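 active = inhibition above its plate's threshold, mean inhibition of all tested compounds on the plate plus 3 SD, cut at about 37% in these data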;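 note: 0% = orexin A challenge wells and 100% = SB-334867-A antagonist wells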
# Target sequence (O43613 whole entry, looked up): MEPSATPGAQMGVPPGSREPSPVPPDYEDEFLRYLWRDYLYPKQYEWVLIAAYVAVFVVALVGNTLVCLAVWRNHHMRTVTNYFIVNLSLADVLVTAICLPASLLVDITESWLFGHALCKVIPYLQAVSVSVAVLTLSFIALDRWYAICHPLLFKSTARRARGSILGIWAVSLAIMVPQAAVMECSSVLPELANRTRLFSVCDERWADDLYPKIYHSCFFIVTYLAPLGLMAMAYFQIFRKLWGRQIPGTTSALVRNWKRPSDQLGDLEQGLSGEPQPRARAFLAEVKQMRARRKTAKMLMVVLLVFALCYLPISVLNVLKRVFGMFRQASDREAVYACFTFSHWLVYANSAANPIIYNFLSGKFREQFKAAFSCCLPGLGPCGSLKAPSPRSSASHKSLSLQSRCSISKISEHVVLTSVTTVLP
# OX1R antag-2: OX1R (human) antagonism | OX1R-expressing cells, FRET antagonist read-out | inhibition, % at 6.6 µM | 330,000 compounds, 1.8% hits; in the data active = inhibition mostly above about 38%, no sharp cut-off; inactive = mostly below about 40%;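 note: 0% = agonist challenge alone and 100% = reference antagonist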
# TAAR1 ag: agonists of human TAAR1; CHO RD-HGA16 TAAR1, Fluo-8 calcium fluorescence; vehicle wells 0%, saturating PEA agonist 100%; activation, % at 3 µM; 360,000 compounds, 0.99% hits; AID 624467;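 active = activation above the mean activation of all test compounds in the run plus 3 SD, cut at about 38% in these data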
#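 Test system: RD-HGA16 (CHO) cells co-expressing Gα16 and hTAAR1; dosing: one-point dosing at 3 µM (nominal); timing: 17-24 h seeding, 75 min 37 °C dye, 30 min RT; signal: kinetic Fluo-8 calcium fluorescence; read-out basis: % activation relative to PEA EC100 response; controls: DMSO and PEA EC100; replicates: n 1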
# TAAR1 antagonist: antagonists of human TAAR1 | Q96RJ0 | CHO RD-HGA16 TAAR1, Fluo-8 calcium fluorescence, antagonist | inhibition, % at 3 µM | 360,000 compounds, 1.5% hits | AID 624466;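 active = inhibition above a per-plate cutoff, the mean inhibition of test compounds on that plate plus 3 SD, cut at about 49% in these data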;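 note: 0% = DMSO plus EC80 beta-PEA response and 100% = DMSO alone without agonist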
#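 Test system: hTAAR1-expressing CHO RD-HGA16 cells, Gα16-coupled; Probe or stimulus: EC80 β-phenethylamine stimulus; Compound dosing: single nominal final test compound concentration of 3 µM; Timing: 140 s kinetic read after compound, 140 s after agonist; Signal: Fluo-8 calcium-sensitive fluorescence; Measure: % inhibition of agonist calcium response; Controls: DMSO and EC80 PEA controls.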
# CHO parental Ca: counter-screen for OX1R antagonists: effect in parental CHO cells; parental CHO-K1, ATP-induced calcium, Fluo-8 fluorescence; 330,000 compounds, 0.63% hits; AID 463079; inhibition, % at 5.6 µM;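 active = inhibition above that plate's mean sample inhibition plus 3 SD, cut at about 26% in these data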;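 note: 0% = ATP-challenged DMSO wells and 100% = DMSO wells without ATP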
#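 Material: parental CHO cells / Compound: single nominal dose of 5.6 µM per compound / Signal: Fluo-8 fluorescence / Replicates: singlicate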
# nonsel antag count: counter-screen for TAAR1 antagonists: nonselective antagonists. counterscreen cell line, calcium fluorescence, antagonist mode. shares compounds with TAAR1 antagonist. inhibition, % at 3 µM. 2,400 compounds, 77% hits; in the data active = inhibition above about 22%;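 note: CHO-Ga16 host cells stimulated with ATP at an EC80 level; 0% = agonist EC80 plus vehicle and 100% = vehicle without agonist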
# TAAR1 ant conf: confirmation of human TAAR1 antagonists | inhibition, % at 3 µM | 2,400 compounds, 40% hits | TAAR1-expressing cells, fluorescence antagonist read-out | shares compounds with TAAR1 antagonist | AID 651785; in the data active = inhibition above about 49%;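 note: CHO-Ga16 host cells challenged with agonist PEA near its EC80; 0% = agonist at EC80 plus vehicle and 100% = vehicle with no agonist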
# Ga16 nonsel ag: counter-screen for TAAR1 antagonists: nonselective Ga16 agonists; activation, % at 3 µM; shares compounds with TAAR1 antagonist; 2,400 compounds, 18% hits; Ga16-expressing cells, calcium fluorescence, agonist counterscreen; AID 651953; in the data active = activation above about 12%;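 note: 0% = vehicle wells and 100% = saturating stimulus response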
# TAAR1 ag counter: counter-screen for human TAAR1 antagonists: TAAR1 agonists | activation, % at 3 µM | 2,400 compounds, 2% hits | hTAAR1 cell line, fluorescence activation, agonist mode | shares compounds with TAAR1 antagonist; in the data active = activation above about 37%;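 note: CHO cells stably expressing TAAR1 with calcium dye readout; 0% = DMSO vehicle and 100% = full agonist response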
# An asterisk follows results filed as active; / = not tested or not shown.
SMILES,GPR7 antag,OX1R antag-1,OX1R antag-2,TAAR1 ag,TAAR1 antagonist,CHO parental Ca,nonsel antag count,TAAR1 ant conf,Ga16 nonsel ag,TAAR1 ag counter
O=C(NCCCN1CCOCC1)c1ccccc1N1C(=O)[C@@H]2Cc3c([nH]c4ccccc34)C(c3ccc(F)cc3)N2C1=O (some centres not stated),-6.5,-21.4,1.5,11.9,72.8*,-20.0,26.4*,40.8,6.2,7.5
CN(C)S(=O)(=O)c1cccc(C(=O)OCC(=O)c2ccc3c(c2)NC(=O)CO3)c1,-6.2,-14.2,13.9,33.6,65.6*,-3.7,27.8*,46.8,13.1*,12.5
O=C(Cc1cccs1)Nc1cccc(-c2nc3cc4ccccc4cc3[nH]2)c1,-0.4,10.5,56.2,8.3,74.3*,2.6,34.3*,43.7,5.6,0.2
O=C(CCCSCCCC(=O)NN=Cc1ccccc1)NN=Cc1ccccc1,/,/,/,22.3,66.4*,/,43.0*,55.6*,10.4,43.6*
CCOC(=O)/C(C#N)=C\c1ccc(OC)c(OC)c1,-5.1,-16.6,38.0,-1.1,19.2,0.0,/,/,/,/
COC(=O)CC(c1ccccc1F)N1Cc2ccccc2C1=O (configuration not stated),-8.4,-26.6,6.6,0.7,-6.1,-22.8,/,/,/,/
Cc1cc(SCC(N)=O)nc(SCC(=O)c2ccccc2)n1,9.2,-15.8,28.2,0.7,4.4,-6.8,/,/,/,/
CC(C)(C)NC(=O)Cn1c(Cl)nc2ccccc21,5.1,-16.6,2.8,5.5,-22.0,-5.0,/,/,/,/
CCN(CC(=O)Nc1c(F)cccc1F)C(=O)c1cc(-c2cccs2)nn1-c1ccccc1,/,-12.6,16.2,9.2,72.2*,-12.6,26.7*,44.4,10.0,9.4
OC(c1cc(-c2cccc(Cl)c2)nc2ccccc12)C1CCCCN1 (configuration not stated),/,/,/,29.3,44.0,/,/,/,/,/
CCN(CC(=O)NCc1cccs1)C(=O)c1ccc(S(=O)(=O)N(C)c2ccccc2)cc1,/,-9.6,4.4,3.8,15.8,-9.2,/,/,/,/
CCc1nc2ccc(C(=O)NCc3ccc4c(c3)OCO4)cn2c1N(C)CCC(C)C,/,/,/,4.8,67.3*,/,7.4,27.1,4.8,7.1
Cc1cc(OC(C)C(=O)NCCCN2CCOCC2)c2c(C)c(C)c(=O)oc2c1 (configuration not stated),-13.7,-12.8,3.9,1.7,-20.3,-20.1,/,/,/,/
COc1cc(NC(=O)c2ccc(-c3cccc(F)c3)o2)ccc1NC(=O)c1ccccc1Cl,/,-4.8,8.7,8.0,55.4*,-11.8,22.6*,37.4,3.4,1.7
COc1ccc2cc(C3=CC(=O)CC(C)(C)C3=O)ccc2c1,/,/,/,6.6,60.7*,/,26.5*,43.5,6.5,5.8
CCCC(=O)Nc1sc2c(c1C(=O)Nc1ccccn1)CCCC2,6.8,-40.7,14.5,4.8,-16.4,-23.6,/,/,/,/
CN(CC(=O)Nc1cccc(F)c1)C(=O)c1cc(-c2ccccc2)nc2ccccc12,/,-8.0,15.0,5.4,72.1*,-5.2,31.2*,49.3*,8.7,5.0
COC(=O)[C@@]12C[C@@H](CC(=O)NCCC(C)C)C(=O)N(Cc3ccccc3)C1=CCC(C)(C)C2,/,/,/,-0.1,-12.1,/,/,/,/,/
COc1ccc(CSc2ccc(-c3nc4ccccn4c3NCc3ccccc3)cc2OC)cc1,/,-34.0,27.9,17.6,71.4*,-3.4,30.2*,47.6,3.8,8.9
O=C(CCc1c[nH]c2ccccc12)Nc1ccc(Oc2cccnc2)cc1,/,/,/,0.3,11.7,/,/,/,/,/
Cc1c(C)n(CC(O)CN2CCCCCC2)c2ccccc12 (configuration not stated),-0.9,-33.0,6.5,-0.2,-2.2,-2.3,/,/,/,/
CCOC(=O)C1=C(CC)Nc2ccccc2N=C1NC(=O)c1oc2ccccc2c1C,-12.7,-11.2,26.5,4.3,73.9*,-4.8,27.1*,52.9*,5.2,2.1
COc1cccc(C(=O)Nc2c(C(N)=O)oc3ccccc23)c1,-7.6,6.0,76.8*,12.2,56.0*,-15.2,24.2*,40.7,7.2,9.2
Cc1ccnc(SCCn2c(N3CCCCC3)nc3c2c(=O)[nH]c(=O)n3C)n1,0.7,/,/,/,/,/,/,/,/,/
COc1cc(C(=O)N2CCCC(C)(C(=O)NS(=O)(=O)C3CC3)C2)cc(OC)c1OC (configuration not stated),/,/,/,4.6,-25.6,/,/,/,/,/
COC(=O)C1(C)CCCC2(C)c3cc(OC)ccc3C(=O)C(Br)C12 (configuration not stated),/,/,/,2.5,-31.2,/,/,/,/,/
Cc1ccc(CNC(=O)c2ccc(COc3ccccc3)cc2)cc1,-14.9,-10.3,16.5,5.5,53.4*,-7.2,13.8,14.3,2.2,1.6
